Usually IC50 stands for the point on the concentration scale where inhibition reaches its midpoint. For orientation: MIC means the smallest concentration in the dilution series that meets the test's criterion for growth inhibition. A low value points to a more susceptible organism.

Calls of active or inactive are those of the source.

Here are results for 30 compounds from ChEMBL document CHEMBL1811828, “LuxR dependent quorum sensing inhibition by N,N'-disubstituted imidazolium salts” (Bioorg Med Chem, 2011).

Holding throughout (type): functional
Assay [1] has as its target T1, Transcriptional activator protein LuxR (Aliivibrio fischeri) (UniProt P12746).
T1 sequence (whole entry): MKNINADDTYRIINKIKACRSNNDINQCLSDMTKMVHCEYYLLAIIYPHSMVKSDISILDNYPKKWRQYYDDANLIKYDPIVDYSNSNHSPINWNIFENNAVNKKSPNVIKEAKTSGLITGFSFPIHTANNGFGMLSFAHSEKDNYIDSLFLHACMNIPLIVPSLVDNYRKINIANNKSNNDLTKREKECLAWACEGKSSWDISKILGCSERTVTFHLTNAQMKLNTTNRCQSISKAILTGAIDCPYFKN
Nature of the assay: Agonist activity at Vibrio fischeri LuxR assessed as activation of quorum sensing activation mediated bioluminescence.

In assay [2] the target is T2, Transcriptional activator protein LuxR (Aliivibrio fischeri, UniProt P12746).
T2 sequence (P12746 whole entry): T1 sequence (whole entry)
Nature of the assay: Antagonist activity at Vibrio fischeri LuxR assessed as inhibition of 3-oxo-C6-HSL-induced quorum sensing activation mediated bioluminescence. The procedure, abridged:
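Bioluminescence induced with 200 nM 3-oxo-C6-HSL, with test compounds added. IC50 is the concentration that halves the induced light intensity. Values are means of three experiments with standard deviation.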

The subject of assay [3] is Aliivibrio fischeri. Kind of assay: Antimicrobial activity against Vibrio fischeri incubated overnight at 37 degC by disc diffusion assay. The procedure, abridged: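 Disk diffusion susceptibility assay following CLSI guidelines, with a kanamycin control disk. Compounds were tested at 20 μM, 200 μM, 2 mM and 20 mM. Inhibition zones were measured after overnight incubation at 37 °C, and the MIC was taken from these tested levels.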

Turning to `CCCCCCCCn1cc[n+](C(c2ccc(Cl)cc2Cl)c2ccc(Cl)cc2Cl)c1`, in assay [1], the result was inactive. In addition, the concentration for half-maximal inhibition (IC50) in assay [2] (read-out: IC50) was 8.9 µM.
In the case of `CCCCCCCCCCCCCCCCCCn1cc[n+](C(c2ccc(Cl)cc2)c2ccc(Cl)cc2)c1.[Br-]`, the outcome in assay [1] was inactive. In assay [2], the IC50 result is reported as “Not Active”.
With `CCCCCCCCCCCCn1cc[n+](C(c2ccccc2)c2ccccc2)c1`, in assay [1], the outcome was inactive. Besides, the IC50 in assay [2] (read-out: IC50) turned out to be 6.1 µM. In addition, in assay [3], the lowest concentration to inhibit growth (MIC) was 200 µM.
Take `CCCCCCCCCCCCn1cc[n+](C2CCCC2)c1`: in assay [1], the result was inactive. Moreover, in assay [2] (read-out: IC50), the 50% inhibitory concentration (IC50) came to 11 µM.
For the compound `CCCCCCCCCCCCCCCCn1cc[n+](C2c3ccccc3-c3ccccc32)c1`, the outcome in assay [1] was inactive. The half-inhibitory concentration (IC50) in assay [2] (read-out: IC50) is 14.7 µM.
In the same order, the values of `CCCCCCCCn1cc[n+](C(c2ccccc2)c2ccccc2)c1` are “inactive” and 76 µM.
Consider `CCCCCCCCCCCCn1cc[n+](C(c2ccc(Cl)cc2)c2ccc(Cl)cc2)c1`, for which, in assay [1], the outcome was inactive. Moreover, in assay [2] (read-out: IC50), the 50% inhibitory concentration (IC50) was 6.2 µM.
As to `CCCCCCCCCCn1cc[n+](C2CCCC2)c1`, the outcome in assay [1] was inactive. Also, the IC50 in assay [2] (read-out: IC50) worked out at 33 µM.
Turning to `CCCCn1cc[n+](C(c2ccccc2)c2ccccc2)c1.[Br-]`, the outcome in assay [1] was inactive. The IC50 entry in assay [2] is “Not Active”.
Consider `CCCCCCCCCCCCCCn1cc[n+](C2CCCC2)c1`, for which the result in assay [1] was inactive. The IC50 in assay [2] (read-out: IC50) came to 3.4 µM. Besides, the minimal inhibitory concentration (MIC) in assay [3] turned out to be 200 µM.
Regarding `CCCCCCCCCCn1cc[n+](C2c3ccccc3-c3ccccc32)c1`, the outcome in assay [1] was inactive. The half-inhibitory concentration (IC50) in assay [2] (read-out: IC50) turned out to be 4 µM.
As to `CCCCCCCCCCCCCCCCn1cc[n+](C2CCCC2)c1`, the result in assay [1] was inactive. Also, the IC50 in assay [2] (read-out: IC50) is 5.3 µM.
Taken in the same sequence, the figures for `CCCCCCCCn1cc[n+](C2c3ccccc3-c3ccccc32)c1` were “inactive” and 35 µM.
In the same order, the values of `CCCCCCCCCCn1cc[n+](C(c2ccc(Cl)cc2Cl)c2ccc(Cl)cc2Cl)c1` are “inactive” and 4.9 µM.
Take `CCCCCCCCn1cc[n+](C2CCCC2)c1`: the outcome in assay [1] was inactive. Further, the concentration for half-maximal inhibition (IC50) in assay [2] (read-out: IC50) was 68 µM.
Taken in the same sequence, the figures for `CCCCCCCCCCn1cc[n+](C(c2ccccc2)c2ccccc2)c1` were “inactive” and 18 µM.
Taken in the same sequence, the figures for `CCCCCCCCCCCCCCCCn1cc[n+](C(c2ccccc2)c2ccccc2)c1` were “inactive” and 7.3 µM.
Taken in the same sequence, the figures for `CCCCCCCCn1cc[n+](C(c2ccc(Cl)cc2)c2ccc(Cl)cc2)c1` were “inactive” and 9.8 µM.
Consider `CCCCCCCCCCCCn1cc[n+](C2c3ccccc3-c3ccccc32)c1`, for which, in assay [1], the outcome was inactive. Also, in assay [2] (read-out: IC50), the IC50 turned out to be 1.4 µM. For the same compound, inhibition of growth in assay [3] (MIC) required 200 µM.
Turning to `CCCCCCCCCCCCCCCCCCn1cc[n+](C(c2ccc(Cl)cc2Cl)c2ccc(Cl)cc2Cl)c1.[Br-]`, the result in assay [1] was inactive. The half-inhibitory concentration (IC50) result in assay [2] is “Not Active”.
Taken in the same sequence, the figures for `CCCCCCCCCCCCCCn1cc[n+](C(c2ccc(Cl)cc2Cl)c2ccc(Cl)cc2Cl)c1.[Br-]` were “inactive” and “Not Active”.
For the compound `CCCCCCn1cc[n+](C(c2ccc(Cl)cc2Cl)c2ccc(Cl)cc2Cl)c1`, the result in assay [1] was inactive. Besides, the IC50 in assay [2] (read-out: IC50) was found to be 52 µM.
Regarding `CCCCCCCCCCCCCCCCCCn1cc[n+](C2CCCC2)c1`, the outcome in assay [1] was inactive. In assay [2] (read-out: IC50), the IC50 is 86 µM.
Taken in the same sequence, the figures for `CCCCCCCCCCCCCCn1cc[n+](C(c2ccc(Cl)cc2)c2ccc(Cl)cc2)c1` were “inactive” and 75 µM.
For the compound `CCCCCCCCCCCCCCn1cc[n+](C2c3ccccc3-c3ccccc32)c1`, the result in assay [1] was inactive. The IC50 in assay [2] (read-out: IC50) was 2.7 µM.
In the same order, the values of `CCCCCCn1cc[n+](C(c2ccc(Cl)cc2)c2ccc(Cl)cc2)c1` are “inactive” and 63 µM.
Taken in the same sequence, the figures for `CCCCCCCCCCCCn1cc[n+](C(c2ccc(Cl)cc2Cl)c2ccc(Cl)cc2Cl)c1` were “inactive” and 6.5 µM.
Taken in the same sequence, the figures for `CCCCCCCCCCn1cc[n+](C(c2ccc(Cl)cc2)c2ccc(Cl)cc2)c1` were “inactive” and 5.8 µM.
On to `CCCCCCCCCCCCCCn1cc[n+](C(c2ccccc2)c2ccccc2)c1`, for which the outcome in assay [1] was inactive. The IC50 in assay [2] (read-out: IC50) was determined as 5.2 µM.
Turning to `CCCCCCn1cc[n+](C(c2ccccc2)c2ccccc2)c1`, in assay [1], the outcome was inactive. Also, the half-inhibitory concentration (IC50) in assay [2] (read-out: IC50) was determined as 153 µM.
